The values below come from ChEMBL document CHEMBL3600347, “Syntheses and in Vitro Antiplasmodial Activity of Aminoalkylated Chalcones and Analogues” (J Nat Prod, 2015).

By IC50 is commonly meant the point on the concentration scale where inhibition reaches its midpoint. A low value points to inhibition by little substance.

For data set [1], the system named is Plasmodium falciparum. In words: Antiplasmodial activity chloroquinone-sensitive Plasmodium falciparum NF54 by parasite lactate dehydrogenase assay. In kind it is functional, organism-based. The gist of the method:
(§1)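 Asexual erythrocytic P. falciparum stages kept in continuous culture (modified Trager–Jensen). Growth inhibition read by parasite lactate dehydrogenase assay (modified Makler). Samples run in triplicate on one or two separate occasions. IC50 from full dose–response curves by nonlinear curve fitting. Chloroquine served as internal standard to monitor conditions.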

Data set [2] relates to Plasmodium falciparum. In words: Antiplasmodial activity chloroquinone-sensitive Plasmodium falciparum D10 by parasite lactate dehydrogenase assay. In kind it is functional, organism-based. The gist of the method: as §1
Data set [3] has as its system Plasmodium falciparum. In words: Antiplasmodial activity chloroquinone-resistant Plasmodium falciparum Dd2 by parasite lactate dehydrogenase assay. In kind it is functional, organism-based. The gist of the method: (§2)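 Asexual erythrocyte-stage P. falciparum kept in continuous culture by a modified Trager–Jensen method. Growth inhibition was read by a modified Makler parasite lactate dehydrogenase assay. Samples were run in triplicate on one or two separate occasions, with chloroquine as internal standard. IC50 was taken from full dose–response curves by nonlinear curve fitting.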

The test system of data set [4] is CHO. In words: Cytotoxicity against CHO cells by MTT assay. It counts as cell-based, Cricetulus griseus. The gist of the method: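 Chinese hamster ovary cells; viability by MTT assay (modified Mosmann). Samples prepared as for antiplasmodial testing. Emetine reference in every experiment, started at 100 μg/mL and serially diluted 10-fold in complete medium to six concentrations, lowest 0.001 μg/mL. IC50 from dose–response curves.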

The nature of data set [5]: Selectivity index, ratio of IC50 for CHO cells to IC50 for chloroquinone-sensitive Plasmodium falciparum D10. As to conditions: hamster, CHO cells versus Plasmodium falciparum D10.
Data set [6] in a line: Selectivity index, ratio of IC50 for CHO cells to IC50 for chloroquinone-sensitive Plasmodium falciparum D10. It counts as toxicity, cell-based. As to conditions: hamster; for selectivity ratio: CHO cells versus Plasmodium falciparum D10, read-out: Ratio IC50; for Ratio IC50: cho. The gist of the method: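 Selectivity index computed as CHO-cell IC50 (MTT) divided by P. falciparum IC50 from the pLDH assay, for a representative subset of compounds.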

For data set [7], the system named is Plasmodium falciparum. In words: Resistance index, ratio of IC50 for chloroquinone-resistant Plasmodium falciparum Dd2 to IC50 for chloroquinone-sensitive Plasmodium falciparum D10. It counts as functional.
In data set [8] the test system is Plasmodium falciparum. In words: Antiplasmodial activity chloroquinone-resistant Plasmodium falciparum K1 by parasite lactate dehydrogenase assay. In kind it is functional, organism-based. The gist of the method: as §2
Data set [9] relates to Plasmodium falciparum. In words: Resistance index, ratio of IC50 for […] to IC50 for chloroquinone-[…] Plasmodium falciparum K1. It counts as functional.

The structures appear in SMILES notation.

As for `c1ccc(CN2CCCCC2)cc1`, the IC50 in data set [1] (Plasmodium falciparum, NF54) was > 5000 nM.

For the molecule `Oc1ccccc1CN1CCCCC1`, the IC50 in data set [1] (Plasmodium falciparum, NF54) was > 5000 nM.

With `CCc1ccc(C(=O)/C=C/c2ccc(CN3CCCCC3)c(O)c2)cc1`, the IC50 in data set [2] (Plasmodium falciparum, D10) worked out at 140 nM; in data set [3], 210 nM; in data set [4] (Cricetulus griseus, CHO), 6590 nM. For the same molecule, the selectivity ratio in [5] came out at 47. With `Oc1ccc(CCCc2ccc(C(F)(F)F)cc2)cc1CN1CCCCC1` [listing 1 of 2 here], the concentration for half-maximal inhibition (IC50) in data set [1] (Plasmodium falciparum, NF54) was 280 nM. This counts as sub-micromolar. As for `CCc1ccc(CCCc2ccc(CN3CCCCC3)c(O)c2)cc1` [listing 1 of 2 here], the IC50 in data set [1] is 60 nM. In other words, the double-digit nanomolar range. `NC(=O)c1ccc(CCCc2ccccc2)cc1`: the IC50 in data set [1] (Plasmodium falciparum, NF54) is > 4000 nM.

Turning to `CC(C)Nc1ccc(CCCc2cccc(O)c2)cc1`, the IC50 in data set [1] (Plasmodium falciparum, NF54) was > 3000 nM. Same read-out and setting: with `Oc1cc(CCCc2ccc(CCCc3ccc(CN4CCCCC4)c(O)c3)cc2)ccc1CN1CCCCC1` the figure was 60 nM; with `Cc1ccc(S(=O)(=O)Oc2cc(CCCc3ccc(F)cc3)ccc2CN2CCCCC2)cc1`, > 2000 nM.

In the case of `Oc1cc(CCCc2ccc3ccccc3c2)ccc1CN1CCCCC1`, 40 nM corresponded to half-maximal inhibition in data set [1] (Plasmodium falciparum, NF54) (IC50). As to `COc1ccc(C(=O)/C=C/c2cccc(O)c2)cc1`, in data set [2] (Plasmodium falciparum, D10), the half-inhibitory concentration (IC50) stood at 11300 nM. In other words, the double-digit micromolar range. In the case of `COc1ccc(C(=O)/C=C/c2ccc(CN3CCCCC3)c(O)c2)cc1`, the IC50 in data set [2] (Plasmodium falciparum, D10) turned out to be 830 nM; in data set [4] (Cricetulus griseus, CHO), 197000 nM. In addition, the selectivity ratio in [6] turned out to be 237. In the case of `O=C(/C=C/c1ccc(CN2CCCC2)c(O)c1)c1ccccc1`, half-maximal inhibition in data set [2] (Plasmodium falciparum, D10) (IC50) required 6540 nM. That is a single-digit micromolar value. In [2] (Plasmodium falciparum, D10), `COc1ccc(C(=O)/C=C/c2cc(CN3CCCCC3)c(O)c(OC)c2)cc1` showed a 50% inhibitory concentration (IC50) of 2810 nM. Compared with the last molecule, the IC50 is about 2.3-fold lower. `COc1ccc(C(=O)/C=C/c2ccc(CN3CCOCC3)c(O)c2)cc1` yielded a 50% inhibitory concentration (IC50) in data set [2] (Plasmodium falciparum, D10) of 4900 nM.

In turn, `COc1ccc(C(=O)/C=C/c2ccc(O)c(CN3CCN(C)CC3)c2)cc1` gave a concentration for half-maximal inhibition (IC50) in [2] (Plasmodium falciparum, D10) of 3770 nM.

In data set [2] (Plasmodium falciparum, D10), `COc1ccc(C(=O)/C=C/c2ccc(CN3CCCC3)c(O)c2)cc1` gave a 50% inhibitory concentration (IC50) of 5750 nM. Still for that read-out and setting: for `CCN1CCN(Cc2ccc(/C=C/C(=O)c3ccc(OC)cc3)cc2O)CC1` the value was 2740 nM; for `COc1ccc(C(=O)/C=C/c2ccc(CN(C)C)c(O)c2)cc1`, 2520 nM; for `COc1ccc(C(=O)/C=C/c2ccc(O)c(CN(C)C)c2)cc1`, > 3000 nM. Consider `O=C(/C=C/c1ccc(O)c(CN2CCCCC2)c1)c1ccc(C(F)(F)F)cc1`, for which the IC50 came out at 170 nM in data set [2] (Plasmodium falciparum, D10); 200 nM in data set [3]; 8220 nM in data set [4] (Cricetulus griseus, CHO). Moreover, in data set [6], the selectivity ratio worked out at 49. On the same counts, the results for `O=C(/C=C/c1ccc(CN2CCCCC2)c(O)c1)c1ccc(Br)cc1` are 150 nM, 210 nM, 7270 nM and 50. On the same counts, the results for `O=C(/C=C/c1ccc(CN2CCCCC2)c(O)c1)c1ccc(F)cc1` are 100 nM, 710 nM, 77200 nM and 796. Take `O=C(/C=C/c1ccc(CN2CCCCC2)c(O)c1)c1ccccn1`: the half-inhibitory concentration (IC50) in data set [2] (Plasmodium falciparum, D10) turned out to be 1370 nM. This counts as single-digit micromolar.

The molecule `O=C(/C=C/c1ccc(CN2CCCCC2)c(O)c1)c1ccc[nH]1` registered a half-maximal inhibitory concentration (IC50) in data set [2] (Plasmodium falciparum, D10) of 2420 nM. Against the preceding molecule, the IC50 is about 1.8-fold higher.

`O=C(/C=C/c1ccc(CN2CCCCC2)c(O)c1)c1cccs1` came in with an IC50 in data set [2] (Plasmodium falciparum, D10) of 2730 nM. The IC50 values of the last two molecules are within 1.5-fold of each other. `Cc1ccc(C(=O)/C=C/c2ccc(CN3CCCCC3)c(O)c2)cc1`: the IC50 in data set [2] (Plasmodium falciparum, D10) was > 3000 nM.

Turning to `O=C(CCc1ccc(CN2CCCCC2)c(O)c1)c1ccc(F)cc1`, the midpoint of inhibition in [1] (Plasmodium falciparum, NF54), the IC50, lay at 260 nM. As to `O=C(CCc1ccc(CN2CCCCC2)c(O)c1)c1cccs1`, the 50% inhibitory concentration (IC50) in data set [2] (Plasmodium falciparum, D10) was found to be 190 nM; in data set [3] it was 270 nM; in data set [4] (Cricetulus griseus, CHO), 168000 nM. Besides, the selectivity ratio in [6] stood at 895.

For the molecule `O=C(CCc1ccc(CN2CCCCC2)c(O)c1)c1ccc[nH]1`, the IC50 in data set [2] (Plasmodium falciparum, D10) is > 3000 nM. Still for that read-out and setting: for `COc1ccc(CCCc2cccc(O)c2)cc1` the value was > 30000 nM. Turning to `COc1ccc(CCCc2ccc(CN3CCCCC3)c(O)c2)cc1`, the IC50 in data set [2] came out at 210 nM; in [4] (cho) it was 69800 nM. In addition, the “Ratio IC50” value in data set [6] is on record as 332. For `COc1ccc(CCCc2cc(O)c(CN3CCCCC3)cc2CN2CCCCC2)cc1`, the half-inhibitory concentration (IC50) in data set [2] (Plasmodium falciparum, D10) amounted to 60 nM; in data set [3], 80 nM; in [4] (Cricetulus griseus, CHO) it was 200000 nM. In addition, the “Ratio IC50” value in data set [7] is 1.47. Further, the selectivity ratio in [6] was 3510. Turning to `Oc1ccc(CCCc2ccc(C(F)(F)F)cc2)cc1CN1CCCCC1` [listing 2 of 2 here], the IC50 was 10 nM in data set [2] (Plasmodium falciparum, D10) and 30 nM in [3]. Also, the “Ratio IC50” value in data set [7] is recorded as 5.8. As for `Oc1cc(CCCc2ccc(F)cc2)ccc1CN1CCCCC1`, in data set [2], half-maximal inhibition (IC50) was put at 70 nM. `Cc1ccc(CCCc2ccc(CN3CCCCC3)c(O)c2)cc1`: the IC50 in data set [2] (Plasmodium falciparum, D10) worked out at 90 nM; in data set [3], 270 nM; in [4] (Cricetulus griseus, CHO) it was 4950 nM. Moreover, in data set [7], the “Ratio IC50” value is on record as 3.06. Besides, the selectivity ratio in [6] was determined as 56. Regarding `CCc1ccc(CCCc2ccc(CN3CCCCC3)c(O)c2)cc1` [listing 2 of 2 here], the IC50 amounted to 180 nM in data set [1] and 25200 nM in data set [4] (Cricetulus griseus, CHO). Moreover, in data set [5], the selectivity ratio turned out to be 138. As for `Oc1cc(CCCc2cccs2)ccc1CN1CCCCC1`, the 50% inhibitory concentration (IC50) turned out to be 50 nM in [1] (Plasmodium falciparum, NF54) and 20 nM in data set [8]. Further, in data set [9], the “Ratio IC50” value is 0.48. `CC(C)Nc1ccc(CCCc2ccc(CN3CCCCC3)c(O)c2)cc1` showed a half-maximal inhibitory concentration (IC50) in data set [1] (Plasmodium falciparum, NF54) of 180 nM. On the same count and under the same terms, for `Oc1ccc(CCCc2ccccc2)cc1CN1CCCCC1` the value was 60 nM.

In the case of `Oc1cc(CCCc2ccccc2)ccc1CN1CCCCC1`, in [1] (Plasmodium falciparum, NF54), the concentration for half-maximal inhibition (IC50) amounted to 140 nM. On the same count and under the same terms, for `Oc1cc(CCCc2ccccc2)ccc1CN1CCNCC1` the value was 2810 nM; for `CN1CCN(Cc2ccc(CCCc3ccccc3)cc2O)CC1`, 790 nM; for `CCN1CCN(Cc2ccc(CCCc3ccccc3)cc2O)CC1`, 410 nM.

In data set [1] (Plasmodium falciparum, NF54), `Oc1cc(CCCc2ccccc2)ccc1CN1CCCC1` gave an IC50 of 40 nM. This IC50 lies about 10-fold lower than the previous one. Same read-out and setting: for `Oc1cc(CCCc2ccccc2)ccc1CN1CCOCC1` the value was 750 nM; for `CN(C)Cc1ccc(CCCc2ccccc2)cc1O`, 90 nM.

With `COc1ccc(CCCc2ccc(CN3CCCCC3)c(O)c2)cc1.Cl`, the half-maximal inhibitory concentration (IC50) was found to be 70 nM in data set [2], 70 nM in data set [3] and 211000 nM in [4] (cho). Moreover, the “Ratio IC50” value in [7] came out at 1; in data set [6] it was 3063. With `Cl.Oc1cc(CCCc2ccc(F)cc2)ccc1CN1CCCCC1`, the IC50 is 30 nM in data set [2]; 20 nM in data set [3]; 163000 nM in data set [4] (Cricetulus griseus, CHO). Besides, the “Ratio IC50” value in [7] is given as 0.79. The selectivity ratio in data set [6] came out at 5830. Consider `Cl.Oc1cc(CCCc2ccccc2)ccc1CN1CCCCC1`, for which the IC50 in [2] (Plasmodium falciparum, D10) was 20 nM; in data set [3] it was 30 nM; in data set [4] (Cricetulus griseus, CHO), 162000 nM. Further, the “Ratio IC50” value in [7] turned out to be 1.35. In addition, the selectivity ratio in data set [6] came to 7030. The molecule `CCc1ccc(CN2CCCCC2)c(O)c1` displayed an IC50 in [1] (Plasmodium falciparum, NF54) of 1040 nM. On to `CC(=O)CCc1ccc(CN2CCCCC2)c(O)c1`, for which, in data set [1] (Plasmodium falciparum, NF54), 1710 nM corresponded to half-maximal inhibition (IC50). Consider `Oc1cc(CCc2ccccc2)ccc1CN1CCCCC1`, for which, in [1] (Plasmodium falciparum, NF54), the half-maximal inhibitory concentration (IC50) stood at 120 nM. Compared with the last molecule, the IC50 is about 14-fold lower. Same read-out and setting: with `Oc1cc(CCCc2ccc(-c3ccccc3)cc2)ccc1CN1CCCCC1` the figure was 80 nM.

`O=C(/C=C/c1cccc(O)c1)c1ccccc1` [3-HYDROXY CHALCONE]: in [2] (Plasmodium falciparum, D10), the IC50 was 15700 nM. In data set [4] (Cricetulus griseus, CHO), `CC[C@H]1CN2CCc3cc(OC)c(OC)cc3[C@@H]2C[C@@H]1C[C@H]1NCCc2cc(OC)c(OC)cc21` [EMETINE] had a half-maximal inhibitory concentration (IC50) of 30 nM.
